Here are results for one molecule from PMC3582785 (Arthritis and rheumatism, 2013).

This assay has as its system SE-expressing peptides and tetrameric proteins. The assay is described as follows: SPR binding of CRT variants. As to conditions: citrullinated CRT compared to non-citrullinated CRT. An outline of the steps:
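Native, PAD-citrullinated or Arg→Ala mouse CRT was immobilised at 3000 RU. Analytes were 15mer SE-positive or SE-negative control peptides at 330 μM, and HLA-DR tetramers (SE-positive or SE-negative) at 250 nM.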
(Surface plasmon resonance follows binding to a sensor surface in real time, without labels.)

B1: Cit-CRT: recombinant mouse CRT citrullinated in vitro with PAD from rabbit skeleton muscle (protein, UniProt P14211 18-416, looked up)
Calreticulin: DPAIYFKEQFLDGDAWTNRWVESKHKSDFGKFVLSSGKFYGDLEKDKGLQTSQDARFYALSAKFEPFSNKGQTLVVQFTVKHEQNIDCGGGYVKLFPSGLDQKDMHGDSEYNIMFGPDICGPGTKKVHVIFNYKGKNVLINKDIRCKDDEFTHLYTLIVRPDNTYEVKIDNSQVESGSLEDDWDFLPPKKIKDPDAAKPEDWDERAKIDDPTDSKPEDWDKPEHIPDPDAKKPEDWDEEMDGEWEPPVIQNPEYKGEWKPRQIDNPDYKGTWIHPEIDNPEYSPDANIYAYDSFAVLGLDLWQVKSGTIFDNFLITNDEAYAEEFGNETWGVTKAAEKQMKDKQDEEQRLKEEEEDKKRKEEEEAEDKEDDDDRDEDEDEEDEKEEDEEESPGQAKDEL
modifications: citrullinated
As for B1, the “interaction with the SE ligand (in words)” value is on record as “higher affinity for the SE ligand”.
